Source: the RNAGym collection of RNA variant scans (doi:10.1126/science.aae0568)
Variants at the floor of the assay were thinned out.

B1: tRNA (parent)
chain: GUUCCGUUGGCGUAAUGGUAACGCGUCUCCCUCCUAAGGAGAAGACUGCGGGUUCGAGUCCCGUACGGAACG

Variants of: B1
Assay: yeast fitness relative to wild type (ratio to wild type); higher = fitter; tRNA-Arg(CCU), competitive growth, 37 C, YPD
Procedure, shortened: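 Amplicons of the tRNA-Arg(CCU) gene were sequenced, 100-nucleotide paired-end, from the start population and from each end population of a pooled yeast competition. The competition, in six parallel replicates, lasted 24 hours in YPD at 37°C. Fitness relative to wild type was calculated from changes in genotype frequencies. Genotypes had to have ≥ 100 starting reads, and estimates < 0.5 were set to 0.5.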

| Variant | yeast fitness |
| --- | --- |
| G10C A21C U26G C34U A40G G51A | 0.598 |
| G10C A15U | 0.691 |
| G10A U35G A37U U47C G56C U64C A69C | ≤ 0.5 |
| G10C C11A | 0.6 |
| G10A C55A | 0.67 |
| G10C A21G G23A | ≤ 0.5 |
| G10A U16A C31A A42G A43G G68C | ≤ 0.5 |
| G10C A45U G48A C55A | ≤ 0.5 |
| G10A C24A C62U | ≤ 0.5 |
| G10C A14U U19A C22U G68A | ≤ 0.5 |
| G10A C66A | 0.545 |
| G10A C66G | 0.592 |
| G10A G39C C62U G63A A70U | ≤ 0.5 |
| G10A C24U A36C | ≤ 0.5 |
| G10A U28C C61U C66G | ≤ 0.5 |
| G10C A20G C24U G38C A57C G63C | ≤ 0.5 |
| G10C A14G G39A A65U | ≤ 0.5 |
| G10A U16A G38C G41C A65G | ≤ 0.5 |
| G10A C27G G38A A42G | 0.661 |
| G10A G44A | 0.786 |
| G10A G44C | 0.79 |
| G10A C61U | 0.744 |
| G10A C61A | ≤ 0.5 |
| G10A C61G | ≤ 0.5 |

| Variant | yeast fitness |
| --- | --- |
| G10C A21G C30A G38C C46U A70C | 0.869 |
| G10A G25A C29G C31U | ≤ 0.5 |
| G10A G23A A45G | ≤ 0.5 |
| G10A C30G G68A | ≤ 0.5 |
| G10C A14U C62U G67U | ≤ 0.5 |
| G10A C30A C62A | ≤ 0.5 |
| G10A C27U | 0.817 |
| G10A C27G | 0.551 |
| G10C A37G G52A C55G G58A | ≤ 0.5 |
| G10A G41C | 0.717 |
| G10A G41A | 0.661 |
| G10A C30U G41A A69C | 0.548 |
| G10A C22U G68A | ≤ 0.5 |
| G10A C31A G41C | ≤ 0.5 |
| G10C A14C C24U A70C | ≤ 0.5 |
| G10A C34U A43G | ≤ 0.5 |
| G10A C24A G52U | ≤ 0.5 |
| G10C A40U | 0.635 |
| G10A G25A | 0.862 |
| G10A C31U A37G | 0.796 |
| G10A G18A C27G A37G G38A | ≤ 0.5 |
| G10C A36G | 0.663 |
| G10A U35A A57C | ≤ 0.5 |
| G10A C29A | 0.574 |

| Variant | yeast fitness |
| --- | --- |
| G10A C33U U64A | 0.553 |
| G10A G18A C62U | ≤ 0.5 |
| G10A C29A U35A G56A G67C | ≤ 0.5 |
| G10A U35G A37U U47C G56C A69C | ≤ 0.5 |
| G10C A15C C29G G48A | 0.643 |
| G10A U35G A37U U47C A70G | ≤ 0.5 |
| G10C A14C G52C | ≤ 0.5 |
| G10A G25A A40C C55G C61A | ≤ 0.5 |
| G10A C33U A45U G48C U64A | ≤ 0.5 |
| G10A G17A C31G | ≤ 0.5 |
| G10A G38C C46A C62G C66U | ≤ 0.5 |
| G10C A70C | 0.689 |
| G10A U54C C61G | ≤ 0.5 |
| G10C A20U C22A | ≤ 0.5 |
| G10A C24A G56C | ≤ 0.5 |
| G10A G56A | 0.754 |
| G10A U54A C55G | ≤ 0.5 |
| G10A U16A G68A | 0.567 |
| G10C A20G U26C C46U | ≤ 0.5 |
| G10A C29A C34G A43C | 0.68 |
| G10A G18A C46A | 0.539 |
| G10A U13A A14C A43U C60G | ≤ 0.5 |
| G10A G67A | 0.75 |
| G10A G67C | 0.819 |

| Variant | yeast fitness |
| --- | --- |
| G10A U16A C31A G51A A70U | ≤ 0.5 |
| G10C A14G A36U | ≤ 0.5 |
| G10A G18A A36G U53A A70G | ≤ 0.5 |
| G10C A36U C66U A70C | ≤ 0.5 |
| G10A G50A U59G C62A | ≤ 0.5 |
| G10A C30U C60G C66U | ≤ 0.5 |
| G10A C31A U32C G41C | ≤ 0.5 |
| G10C A45U C60G C66G | ≤ 0.5 |
| G10C A43C U53A | ≤ 0.5 |
| G10A G18A A36G | ≤ 0.5 |
| G10A C24A A43U G48A | ≤ 0.5 |
| G10A C27A A37U G52A U54C G56C A57G | ≤ 0.5 |
| G10A U16A C24A G39C A43U C60U | ≤ 0.5 |
| G10A G38C A57G | ≤ 0.5 |
| G10A G17A A37U | ≤ 0.5 |
| G10C A15C A21C | ≤ 0.5 |
| G10C A14C A15C A43U | ≤ 0.5 |
| G10A C29A A45U | ≤ 0.5 |
| G10A U13C A40C | ≤ 0.5 |
| G10A U19A A40C A42C | 0.541 |
| G10A G17A U59G C62U | ≤ 0.5 |
| G10A U32G C66A | ≤ 0.5 |
| G10C A14G C22U A37G A40U C46A U54C | ≤ 0.5 |
| G10C A37U G58A | 0.608 |

| Variant | yeast fitness |
| --- | --- |
| G10A C30U C34U A42G A57C | ≤ 0.5 |
| G10A C46U | 0.812 |
| G10A U47C C62U | 0.566 |
| G10C A45C | 0.626 |
| G10A G23C C29U A36C A57U G63A | ≤ 0.5 |
| G10A C61G C66U A69U | ≤ 0.5 |
| G10A C24U C49U | 0.53 |
| G10A U32C G63A | ≤ 0.5 |
| G10C A15U A37U A45C G52C | 0.606 |
| G10A C60G A70U | ≤ 0.5 |
| G10A C29G C34G | ≤ 0.5 |
| G10A G51C G58U | ≤ 0.5 |
| G10A G17A A36G A40C A57C C62A | ≤ 0.5 |
| G10A U13A C24U A65C | ≤ 0.5 |
| G10A G41A C60G A65G | 0.529 |
| G10C A14C A40C C60A G63A | ≤ 0.5 |
| G10C A21U C22G G67C | 0.765 |
| G10C A45C U59C | ≤ 0.5 |
| G10C A15U C27A C49G U64A | ≤ 0.5 |
| G10A C34A | 0.712 |
| G10A C27G C60A | ≤ 0.5 |
| G10A U35A G52C C66U | ≤ 0.5 |
| G10A U13A C24A C55G C62U | ≤ 0.5 |
| G10A C49G | 0.668 |

| Variant | yeast fitness |
| --- | --- |
| G10A C49U | 0.697 |
| G10A C62G | 0.64 |
| G10A C24U | 0.977 |
| G10A C24G | 0.517 |
| G10A U16A U32C A65G | ≤ 0.5 |
| G10A U26A G63A | ≤ 0.5 |
| G10C A14U C62U A69C | ≤ 0.5 |
| G10A G25A G41C A57G | ≤ 0.5 |
| G10C A15U C29G C46U G51C | ≤ 0.5 |
| G10C A15C C46U | ≤ 0.5 |
| G10C A15U A37U | ≤ 0.5 |
| G10A U26A C27U C29A A65G G68C | 0.563 |
| G10A G38C | 0.549 |
| G10A U53G C60A G68U A69C | ≤ 0.5 |
| G10A C24A C33U A57U U59G | ≤ 0.5 |
| G10C A43G G52C C62U G63A | 0.531 |
| G10A U19A A42G A65C | ≤ 0.5 |
| G10A C31G | 0.651 |
| G10A U32G | ≤ 0.5 |
| G10A G23C C61G | ≤ 0.5 |
| G10C A14U U19A C22U | 0.505 |
| G10C A14U C22U C24G U35C G56C U64A | ≤ 0.5 |
| G10A U13G A43U U53C | ≤ 0.5 |
| G10A U16G | 0.611 |

| Variant | yeast fitness |
| --- | --- |
| G10A U35A A37G A43U A45C | ≤ 0.5 |
| G10A U26A C49U C66U | ≤ 0.5 |
| G10A U59C G68C | ≤ 0.5 |
| G10C A20C | 0.631 |
| G10A G52A A69U | ≤ 0.5 |
| G10A G25A U47C | ≤ 0.5 |
| G10A C55G G58A | ≤ 0.5 |
| G10C A14U U19A C22U U59G A65C | ≤ 0.5 |
| G10A C30A C55A G58A | ≤ 0.5 |
| G10A C24A C29G U35A A36U | ≤ 0.5 |
| G10A G12C A21U A42U | ≤ 0.5 |
| G10C A21G G56A | ≤ 0.5 |
| G10C A14G C66U | 0.505 |
| G10A G51A | 0.691 |
| G10A C31G G44A G56C | ≤ 0.5 |
| G10C A14U G25A C27U U53C | ≤ 0.5 |
| G10A C24A A43C | ≤ 0.5 |
| G10A C49U A69U | ≤ 0.5 |
| G10C A40G C62G | ≤ 0.5 |
| G10A U13G C27U C46G | ≤ 0.5 |
| G10C A21G C22U C46U G56C | 0.58 |
| G10C A14U C31G | ≤ 0.5 |
| G10A C33U A45U G48C U64A A70U | ≤ 0.5 |
